The values that follow come from ChEMBL document CHEMBL1135596, “Synthesis and evaluation of indenopyrazoles as cyclin-dependent kinase inhibitors. 2. Probing the indeno ring substituent pattern” (J Med Chem, 2002).

Assay [1] has as its target T1, Cyclin-dependent kinase 2/cyclin E (Homo sapiens, UniProt P24941). In words: Compound was evaluated for inhibition of Cyclin-dependent kinase 2-cyclin E. It is filed as protein-complex assay. A digest of the protocol:
(§1)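 CDK2/his-cyclin E in 50 mM Tris-HCl pH 7.6, 10 mM MgCl2, 10% DMSO, 1 mM DTT, 50 µM ATP, 0.05 µCi [γ-32P]ATP, 6 µM GST-Rb. Incubated at room temperature, stopped with cold PBS containing 100 mM EDTA, 10 mM ATP, BSA and NP40. 32P incorporation into Rb measured; IC50 by fit of v/vo to [I] with slope factor.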

Assay [2] deals with T2, Cyclin-dependent kinase 4/cyclin D1 (Homo sapiens, UniProt P11802). In words: Compound was evaluated for 50% inhibition of Cyclin-dependent kinase 4-cyclin D1. It is filed as protein-complex assay. In short, it runs like this:
(§2)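 CDK4/cyclin D1 from extracts of co-expressing cells; 50 mM Tris-HCl pH 7.6, 10 mM MgCl2, 10% DMSO, 1 mM DTT, 50 µM ATP with [γ-32P]ATP, 6 µg GST-Rb (Rb aa 378-928). Started with 4 units enzyme, 15 min at room temperature, stopped with EDTA/ATP buffer. Labeled GST-Rb captured on GSH-Sepharose and counted by scintillation. IC50 from fit of v/vo versus [I] with slope term.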

In the next assay the test system is AG1523. In words: Toxicity tested against normal human fibroblast cell line (AG1523). It is filed as functional, cell-based. A digest of the protocol: (§3)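 Sulforhodamine B growth assay. HCT116 colon carcinoma or AG1523 normal fibroblasts were seeded in McCoy's 5A with 5% FBS, at a density allowing 3-5 doublings. Incubation was 5 days (HCT116) or 6 days (AG1523) at 37 °C, 5% CO2. Cells were fixed with cold TCA, stained with 0.4% SRB, and dye was dissolved in 10 mM Tris base; OD read at 570 nm.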

Assay [3] relates to HCT-116. In words: Toxicity tested against transformed human colon cancer cell line (HCT116). It is filed as functional, cell-based. A digest of the protocol:
as §3

For assay [4], the system named is HCT-116. In words: Effect of serum protein binding on inhibition of transformed cell line(PB HCT116) proliferation. It is filed as functional, cell-based. Particulars: Homo sapiens. In short, it runs like this: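 HCT116 cells were grown as in the SRB assay, with 45 mg/mL human serum albumin plus 1 mg/mL α1-acid glycoprotein added together with graded compound. Growth was read out by MTT: 1 mg/mL solution added, 4 h at 37 °C. Formazan was solubilized in 0.04 N HCl/isopropanol and absorbance read at 570 nm against a 630 nm reference.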

Assay [5] deals with T1, Cyclin-dependent kinase 2/cyclin E. In words: Inhibition of Cyclin-dependent kinase 2-cyclin E. The format is protein-complex assay. In short, it runs like this:
as §1

Assay [6] addresses T2, Cyclin-dependent kinase 4/cyclin D1. In words: Inhibition of Cyclin-dependent kinase 4-cyclin D1. It is filed as protein-complex assay. In short, it runs like this:
as §2

T2 sequence (P11802 whole entry, the tested form may be a part): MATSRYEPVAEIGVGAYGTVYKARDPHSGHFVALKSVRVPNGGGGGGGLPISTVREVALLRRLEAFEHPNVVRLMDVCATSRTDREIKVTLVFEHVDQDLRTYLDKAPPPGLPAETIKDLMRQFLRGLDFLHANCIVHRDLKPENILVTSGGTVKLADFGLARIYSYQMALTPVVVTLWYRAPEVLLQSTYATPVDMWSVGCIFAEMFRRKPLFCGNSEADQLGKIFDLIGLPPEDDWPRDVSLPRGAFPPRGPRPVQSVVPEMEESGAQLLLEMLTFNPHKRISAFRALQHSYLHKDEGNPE
T2 sequence (P24385 whole entry, further chain, the tested form may be a part): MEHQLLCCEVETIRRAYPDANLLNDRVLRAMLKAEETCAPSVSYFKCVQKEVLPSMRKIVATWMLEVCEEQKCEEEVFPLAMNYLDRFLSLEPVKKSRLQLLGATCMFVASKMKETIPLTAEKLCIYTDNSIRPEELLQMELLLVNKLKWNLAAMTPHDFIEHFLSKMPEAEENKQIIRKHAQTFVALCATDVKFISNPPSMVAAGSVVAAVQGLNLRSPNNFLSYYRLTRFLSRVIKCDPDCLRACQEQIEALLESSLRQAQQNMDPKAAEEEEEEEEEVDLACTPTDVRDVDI

One may read the IC50 as the concentration needed to halve the response being measured. A lower IC50 goes with inhibition by little substance. With `COc1ccc(-c2[nH]nc3c2C(=O)c2c(NC(=O)Nc4ccccc4)cccc2-3)cc1`, the values for the IC50 in assay [1] and in assay [2] were 32 nM and 877 nM, respectively.
For `COc1ccc(-c2[nH]nc3c2C(=O)c2cc(N)ccc2-3)cc1` the same measures were 210000 nM and 108000 nM.
`COc1ccc(-c2[nH]nc3c2C(=O)c2c(NC(=O)CN4CCC(CN)CC4)cccc2-3)cc1`: the IC50 stood at 600 nM in the assay on AG1523, 12 nM in assay [1], 20 nM in assay [2] and 70 nM with HCT-116 [3].
Take `COc1ccc(-c2[nH]nc3c2C(=O)c2c(NC(=O)CN(C)C)cccc2-3)cc1`: the IC50 was 44 nM in assay [1] and 900 nM in assay [2].
In the case of `COc1ccc(-c2[nH]nc3c2C(=O)c2c(NC(N)=O)cccc2-3)cc1`, the IC50 in the assay with AG1523 is 413 nM; in assay [1], 7 nM; in assay [2], 66 nM; with HCT-116 [3], 57 nM; in the assay with HCT-116 [4], 3200 nM.
In assay [2], `COc1ccc(-c2[nH]nc3c2C(=O)c2cc(Cl)c(Cl)cc2-3)cc1` returned an IC50 of 55500 nM.
For `CCNCC(=O)Nc1cccc2c1C(=O)c1c-2n[nH]c1-c1ccc(OC)cc1`, the half-inhibitory concentration (IC50) in assay [1] was 130 nM; in assay [2] it was 917 nM.
In the case of `COc1ccc(-c2[nH]nc3c2C(=O)c2c(NC(=O)N(C)Cc4ccccc4)cccc2-3)cc1`, the IC50 in assay [1] and in assay [2] was > 2300 nM throughout.
Regarding `COc1ccc(-c2c3c(nn2C)-c2ccccc2C3=O)cc1`, the IC50 in assay [1] and in assay [2] was > 340000 nM in each case.
For `COc1ccc(-c2[nH]nc3c2C(=O)c2cccnc2-3)cc1`, in assay [2], the IC50 is > 361000 nM.
As for `COc1ccc(-c2[nH]nc3c2C(=O)c2c(NC(=O)NN4CCCCC4)cccc2-3)cc1`, the figures for the IC50 in assay [1] and in assay [2] were 22 nM and 12 nM, respectively.
Turning to `COc1ccc(-c2[nH]nc3c2C(=O)c2c(NC(=O)NN4CCCC4)cccc2-3)cc1`, the IC50 stood at 15 nM in assay [1] and 12 nM in assay [2].
As to `COc1ccc(-c2[nH]nc3c2C(=O)c2c(NC(=O)NN4CCOCC4)cccc2-3)cc1`, the IC50 with AG1523 was 950 nM; in assay [1], 18 nM; in assay [2] it was 12 nM; in the assay on HCT-116 [3] it was 20 nM; with HCT-116 [4] it was 622 nM.
Take `COc1ccc(-c2[nH]nc3c2C(=O)c2ccncc2-3)cc1`: the concentration for half-maximal inhibition (IC50) in assay [1] is 4700 nM; in assay [2], 34500 nM.
As to `CCCCNC(=O)Nc1cccc2c1C(=O)c1c(-c3ccc(OC)cc3)n[nH]c1-2`, the values for the half-inhibitory concentration (IC50) in assay [1] and in assay [2] were 84 nM and 780 nM, respectively.
Turning to `COc1ccc(-c2[nH]nc3c2C(=O)c2c(NC(=O)CN4CCNCC4)cccc2-3)cc1`, the IC50 in assay [1] was 33 nM; in assay [2] it was 113 nM.
As for `COc1ccc(-c2c3c(nn2-c2ccccc2)-c2ccccc2C3=O)cc1`, the half-inhibitory concentration (IC50) in assay [1] is > 280000 nM; in assay [2] it was > 200000 nM.
For `COc1ccc(-c2[nH]nc3c2C(=O)c2c(NC(=O)CN4CCOCC4)cccc2-3)cc1` the same measures were 21 nM and 195 nM.
For the compound `COc1ccc(-c2[nH]nc3c2C(=O)c2c(NC(=O)NCc4ccncc4)cccc2-3)cc1`, the half-inhibitory concentration (IC50) is > 24000 nM with AG1523; 29 nM in assay [1]; 1150 nM in assay [2]; 378 nM in the assay with HCT-116 [3]; > 58000 nM with HCT-116 [4].
Turning to `COc1ccc(-c2[nH]nc3c2C(=O)c2c(NC(=O)CN4CCC(C(N)=O)CC4)cccc2-3)cc1`, the concentration for half-maximal inhibition (IC50) in the assay with AG1523 was determined as 400 nM; in assay [1], 8 nM; in assay [2], 76 nM.
For the compound `CCN(CC)C(=O)Nc1cccc2c1C(=O)c1c(-c3ccc(OC)cc3)n[nH]c1-2`, the IC50 in assay [1] and in assay [2] was > 1300 nM each time.
Regarding `COc1ccc(-c2[nH]nc3c2C(=O)c2c(NC(=O)CN4CCSCC4)cccc2-3)cc1`, the IC50 in assay [1] was 54 nM; in assay [2], > 500 nM.
Take `COc1ccc(-c2[nH]nc3c2C(=O)c2c(NC(=O)NN(C)C)cccc2-3)cc1`: the IC50 is 385 nM in the assay on AG1523; 5 nM in assay [5]; 21 nM in assay [6]; 28 nM in the assay with HCT-116 [3]; 1240 nM with HCT-116 [4].
As for `COc1ccc(-c2[nH]nc3c2C(=O)c2c(NC(=O)NCc4ccccc4)cccc2-3)cc1`, the IC50 in assay [1] came out at 95 nM; in assay [2], 307 nM.
As to `COc1ccc(-c2[nH]nc3c2C(=O)c2c(NC(=O)CN4CCN(C(=N)N)CC4)cccc2-3)cc1`, the figures for the concentration for half-maximal inhibition (IC50) (in assay [1]; in assay [2]; with HCT-116 [3]) were 7 nM, 26 nM and > 900 nM, respectively.
Turning to `COc1ccc(-c2[nH]nc3c2C(=O)c2c(NC(=O)CN4CCN(C(N)=O)CC4)cccc2-3)cc1`, the IC50 is > 400 nM in the assay with AG1523; 8 nM in assay [1]; 64 nM in assay [2]; 47 nM in the assay on HCT-116 [3]; > 5200 nM in the assay with HCT-116 [4].
Take `COc1ccc(-c2[nH]nc3c2C(=O)c2c(N)cccc2-3)cc1`: the values for the IC50 in assay [1] and in assay [2] were 8400 nM and 23000 nM, respectively.
Taken in the same sequence, the figures for `COc1ccc(-c2[nH]nc3c2C(=O)c2c(NC(=O)CN4CCC(CO)CC4)cccc2-3)cc1` were 11 nM and 82 nM.
Taken in the same sequence, the figures for `COc1ccc(-c2[nH]nc3c2C(=O)c2c(NC(=O)CN4CCN(C)CC4)cccc2-3)cc1` were 12 nM and 125 nM.
Turning to `COc1ccc(-c2[nH]nc3c2C(=O)c2c(NC(=O)CN4CCCCC4)cccc2-3)cc1`, the concentration for half-maximal inhibition (IC50) in assay [1] was 185 nM; in assay [2] it was > 1000 nM.
For `COc1ccc(-c2[nH]nc3c2C(=O)c2c(O)cccc2-3)cc1` the same measures were 5200 nM and 20000 nM.
In the case of `COc1ccc(-c2[nH]nc3c2C(=O)c2c(NC(=O)NN4CCN(C)CC4)cccc2-3)cc1`, the half-maximal inhibitory concentration (IC50) in the assay with AG1523 stood at 85 nM; in assay [1] it was 12 nM; in assay [2], 9 nM; in the assay on HCT-116 [3], 15 nM.
The compound `COc1ccc(-c2[nH]nc3c2C(=O)c2cc(O)ccc2-3)cc1` came in with an IC50 in assay [2] of 21500 nM.
In the case of `COc1ccc(-c2[nH]nc3c2C(=O)c2c(NC(=O)CN)cccc2-3)cc1`, the IC50 in assay [1] is > 720 nM; in assay [2] it was > 1400 nM.
For `COc1ccc(CNC(=O)Nc2cccc3c2C(=O)c2c(-c4ccc(OC)cc4)n[nH]c2-3)cc1` the same measures were 180 nM and > 1100 nM.
